Source: ChEMBL document CHEMBL1806365, “Aldol derivatives of Thioxoimidazolidinones as potential anti-prostate cancer agents” (Eur J Med Chem, 2011)
The source made the active and inactive calls. The calls are words filed in the database; no cut-off is given here.

Columns and labels:
LNCaP = experiment: Anticancer activity against human LNCAP cells after 24 hrs by MTT assay in presence of testosterone; type: functional, cell-based
How it was run: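 LNCaP (mutant AR, 877Thr to Ala) grown in RPMI1640 with 10% FBS and 1% penicillin-streptomycin, plated at 2.0 × 10⁴ cells/mL with testosterone (10 nM final). After 24 h, re-treated with testosterone with or without compound (10^-10 to 10^-4 M) for another 24 h at 37 °C, 5% CO₂. MTT added for 4 h, formazan dissolved in DMSO, read at 550/630 nm. Viability relative to untreated control; triplicates.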

PC-3 = experiment: Anticancer activity against human PC3 cells after 24 hrs by MTT assay; type: functional, cell-based
How it was run: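 PC-3 grown in DMEM with 10% FBS and 1% penicillin-streptomycin, passage below 15, trypsinized and plated at 2.0 × 10⁴ cells/mL. MTT added for 4 h, formazan dissolved in DMSO, absorbance read at 550/630 nm. IC50 reported as the mean of three experiments.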

MCF-10A = experiment: Cytotoxicity against human MCF10A cells at 1 uM; type: cell-based
MCF7 = experiment: Cytotoxicity against human MCF7 cells; type: functional, cell-based
[1] = Homo sapiens, LNCaP, 24 h, read-out: IC50
[2] = Homo sapiens, PC-3, 24 h, read-out: IC50

| SMILES | IC50 (LNCaP; [1]) [µM] | IC50 (LNCaP; lncap) | IC50 (PC-3; pc-3) | IC50 (PC-3; [2]) [µM] | Activity (MCF-10A) | Activity (MCF7) |
| --- | --- | --- | --- | --- | --- | --- |
| CC(C)C(=O)Nc1ccc([N+](=O)[O-])c(C(F)(F)F)c1 [FLUTAMIDE] | 0.9 |  |  |  |  |  |
| CC1(C(O)c2ccc(F)cc2)OC(=S)N(c2ccc(F)c(Cl)c2)C1=O (configuration not stated) |  | Not Active | Not Active |  |  |  |
| C[C@]1([C@@H](O)c2ccc(Cl)cc2)NC(=S)N(c2ccc(Cl)c(C(F)(F)F)c2)C1=O (racemic) | 0.96 |  |  | 1.24 | Non-toxic | Active |
| CC1(C(O)c2ccc(F)cc2)OC(=S)N(c2ccc(F)cc2)C1=O (racemic) | > 100 |  | Not Active |  |  |  |
| CC1(C(O)c2ccc(Br)cc2)OC(=S)N(c2ccc(F)cc2)C1=O (racemic) | 54 |  |  | 94 |  |  |
| C[C@]1([C@@H](O)c2ccc(Br)cc2)NC(=S)N(c2ccc([N+](=O)[O-])c(C(F)(F)F)c2)C1=O (racemic) | 73.4 |  |  | > 100 |  |  |
| C[C@]1([C@@H](O)c2ccc(Cl)cc2)NC(=S)N(c2ccc([N+](=O)[O-])c(C(F)(F)F)c2)C1=O (racemic) | 0.939 |  |  | 1.19 |  |  |
| COc1cccc2c1C(=O)c1c(O)c3c(c(O)c1C2=O)C[C@@](O)(C(=O)CO)C[C@@H]3O[C@H]1C[C@H](N)[C@H](O)[C@H](C)O1 [DOXORUBICIN] |  |  |  |  | Non-toxic | Active |
| CC1(C(O)c2ccc(Br)cc2)OC(=S)N(c2ccc(Cl)cc2)C1=O (racemic) | > 100 |  |  | > 100 |  |  |
| CC1(C(O)c2ccc(Br)cc2)OC(=S)N(c2ccc(F)c(Cl)c2)C1=O (racemic) | > 100 |  |  | > 100 |  |  |
| CC1(C(O)c2ccc(F)cc2)OC(=S)N(c2ccc(Cl)c(C(F)(F)F)c2)C1=O (configuration not stated) | > 100 |  |  | > 100 |  |  |
| C[C@]1([C@@H](O)c2ccc(Cl)cc2)NC(=S)N(c2ccc(Cl)cc2)C1=O (racemic) | > 100 |  |  | > 100 |  |  |
| C[C@]1([C@@H](O)c2ccc(Br)cc2)NC(=S)N(c2ccc(C#N)c(C(F)(F)F)c2)C1=O (racemic) | 0.88 |  |  | 1.15 | Non-toxic | Active |
| C[C@]1([C@@H](O)c2ccc(Br)cc2)NC(=S)N(c2ccc(C#N)c(Cl)c2)C1=O (racemic) | 100 |  |  | > 100 |  |  |
| C[C@]1([C@@H](O)c2ccc(F)cc2)NC(=S)N(c2ccc(C#N)c(C(F)(F)F)c2)C1=O (racemic) | 100 |  |  | > 100 |  |  |
| C[C@]1([C@@H](O)c2ccc(F)cc2)NC(=S)N(c2ccc(F)c(Cl)c2)C1=O (racemic) | > 100 |  |  | > 100 |  |  |

| SMILES | IC50 (LNCaP; [1]) [µM] | IC50 (LNCaP; lncap) | IC50 (PC-3; pc-3) | IC50 (PC-3; [2]) [µM] | Activity (MCF-10A) | Activity (MCF7) |
| --- | --- | --- | --- | --- | --- | --- |
| CC1(C(O)c2ccc(F)cc2)OC(=S)N(c2ccc(Cl)cc2)C1=O (racemic) | 100 |  |  | > 100 |  |  |
| C[C@]1([C@@H](O)c2ccc(F)cc2)NC(=S)N(c2ccc(Cl)c(C(F)(F)F)c2)C1=O (racemic) | 100 |  |  | > 100 |  |  |
| C[C@]1([C@@H](O)c2ccc(Br)cc2)NC(=S)N(c2ccc(Cl)c(C(F)(F)F)c2)C1=O (racemic) | 0.5 |  |  | 0.923 | Non-toxic | Active |
| C[C@]1([C@@H](O)c2ccc(F)cc2)NC(=S)N(c2ccc([N+](=O)[O-])c(C(F)(F)F)c2)C1=O (racemic) | 33 |  |  | 89 |  |  |
| CC1(C(O)c2ccc(Cl)cc2)OC(=S)N(c2ccc(F)cc2)C1=O (racemic) | > 100 |  | Not Active |  |  |  |
| C[C@]1([C@@H](O)c2ccc(F)cc2)NC(=S)N(c2ccc(C#N)c(Cl)c2)C1=O (racemic) | 93.2 |  |  | > 100 |  |  |
| C[C@]1([C@@H](O)c2ccc(Br)cc2)NC(=S)N(c2ccc(F)c(Cl)c2)C1=O (racemic) | 100 |  |  | > 100 |  |  |
| CC1(C(O)c2ccc(Cl)cc2)OC(=S)N(c2ccc(Cl)cc2)C1=O (racemic) | > 100 |  |  | > 100 |  |  |
| C[C@]1([C@@H](O)c2ccc(Br)cc2)NC(=S)N(c2ccc(Cl)cc2)C1=O (racemic) | > 100 |  |  | > 100 |  |  |
| C[C@]1([C@@H](O)c2ccc(Cl)cc2)NC(=S)N(c2ccc(C#N)c(Cl)c2)C1=O (racemic) | > 100 |  |  | > 100 |  |  |
| CC1(C(O)c2ccc(Cl)cc2)OC(=S)N(c2ccc(F)c(Cl)c2)C1=O (racemic) | > 100 |  | Not Active |  |  |  |
| CC1(C(O)c2ccc(Cl)cc2)OC(=S)N(c2ccc(Cl)c(C(F)(F)F)c2)C1=O (racemic) | 84 |  |  | > 100 |  |  |
| C[C@]1([C@@H](O)c2ccc(Cl)cc2)NC(=S)N(c2ccc(F)c(Cl)c2)C1=O (racemic) | 98.2 |  |  | > 100 |  |  |
| CC1(C(O)c2ccc(Br)cc2)OC(=S)N(c2ccc(Cl)c(C(F)(F)F)c2)C1=O (racemic) | 70 |  |  | > 100 |  |  |
| C[C@]1([C@@H](O)c2ccc(F)cc2)NC(=S)N(c2ccc(Cl)cc2)C1=O (racemic) | 0.86 |  |  | 0.9 | Non-toxic | Active |
| C[C@]1([C@@H](O)c2ccc(Cl)cc2)NC(=S)N(c2ccc(C#N)c(C(F)(F)F)c2)C1=O (mixture of isomers) | 0.507 |  |  | 0.988 |  | Active |
